Data from ChEMBL document CHEMBL4837214, “Design, synthesis, and biological evaluation of novel tetrahydroprotoberberine derivatives to reduce SREBPs expression for the treatment of hyperlipidemia” (Eur J Med Chem, 2021).
Calls of active or inactive are those of the source. The calls are words filed in the database; no cut-off is given here.

test system: HepG2; assay: Down regulation of intracellular TC level in human HepG2 cells at 10 uM measured after 24 hrs; format: functional, cell-based
Summary of the method: (§1)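 HepG2 cells grown in six-well plates and exposed 24 h to compound at […]. Cells collected in PBS and sonicated (5 s on, 10 s off, 60 s total). Total cholesterol or triglyceride measured with a colorimetric determination kit.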

With `CCCOc1c(OC)ccc2c1CN1CCc3cc4c(cc3C1C2)OCO4` (centres undefined) the Activity was “Active”.
In the case of `COc1cc2c(cc1OC)C1Cc3ccc(OC)c(OS(=O)(=O)c4c(C(C)C)cc(C(C)C)cc4C(C)C)c3CN1CC2` (centres undefined), the Activity was “Active”.
For `COc1cc2c(cc1OC)C1Cc3ccc(OC)c(OC(=O)C4CC4)c3CN1CC2` (centres undefined), the Activity was “Active”.
`COc1ccc2c(c1OCc1ccc([N+](=O)[O-])cc1)CN1CCc3cc4c(cc3C1C2)OCO4` (centres undefined) was tested, and the Activity was “Active”.

test system: HepG2; assay: Down regulation of intracellular TG level in human HepG2 cells at 10 uM measured after 24 hrs; format: functional, cell-based; summary of the method: as §1

In the case of `CCCCOc1c(OC)ccc2c1CN1CCc3cc4c(cc3C1C2)OCO4` (centres undefined), the Activity was “Active”.
In the case of `CCCOc1c(OC)ccc2c1CN1CCc3cc4c(cc3C1C2)OCO4` (centres undefined), the Activity was “Active”.
`COc1cc2c(cc1OC)C1Cc3ccc(OC)c(OS(=O)(=O)c4c(C(C)C)cc(C(C)C)cc4C(C)C)c3CN1CC2` (centres undefined) was tested, and the Activity was “Active”.
With `COc1cc2c(cc1OC)C1Cc3ccc(OC)c(OC(=O)C4CC4)c3CN1CC2` (centres undefined) the Activity was “Active”.
`COc1ccc2c(c1OCc1ccc([N+](=O)[O-])cc1)CN1CCc3cc4c(cc3C1C2)OCO4` (centres undefined) was tested, and the Activity was “Active”.

test system: HepG2; assay: Cytotoxicity against human HepG2 cells assessed as reduction in cell viability at 10 uM after 24 hrs by CCK8 assay; format: functional

Going from `CCCCOc1c(OC)ccc2c1CN1CCc3cc4c(cc3C1C2)OCO4` (centres undefined) to `CCCOc1c(OC)ccc2c1CN1CCc3cc4c(cc3C1C2)OCO4` (centres undefined), the Activity rises from 98.1% to 101.5%.

Going from `COc1cc2c(cc1OC)C1Cc3ccc(OC)c(OS(=O)(=O)c4cccs4)c3CN1CC2` (centres undefined) to `COc1cc2c(cc1OC)C1Cc3ccc(OC)c(OS(=O)(=O)c4ccc(Br)cc4)c3CN1CC2` (centres undefined), the Activity falls from 89.2% to 86.5%.

Compared with `CCOc1c(OC)ccc2c1CN1CCc3cc4c(cc3C1C2)OCO4` (centres undefined), `C/C=C/C(=O)Oc1c(OC)ccc2c1CN1CCc3cc4c(cc3C1C2)OCO4` (centres undefined) is lower in Activity: 87.7% for the first, 84.3% for the second.

First: COc1ccc2c(c1OS(=O)(=O)c1c(C)cc(C)cc1C)CN1CCc3cc4c(cc3C1C2)OCO4 (centres undefined)
Second: COc1ccc2c(c1OS(=O)(=O)c1cc(C)ccc1C)CN1CCc3cc4c(cc3C1C2)OCO4 (centres undefined)
The Activity of the first is lower: 80.7% for the first, 84.5% for the second.

Going from `COc1cc2c(cc1OC)C1Cc3ccc(OC)c(OS(=O)(=O)c4ccc(Cl)c([N+](=O)[O-])c4)c3CN1CC2` (centres undefined) to `COc1cc2c(cc1OC)C1Cc3ccc(OC)c(OS(=O)(=O)c4ccccc4[N+](=O)[O-])c3CN1CC2` (centres undefined), the Activity falls from 94.7% to 84.8%.

First: CCCS(=O)(=O)Oc1c(OC)ccc2c1CN1CCc3cc(OC)c(OC)cc3C1C2 (centres undefined)
Second: CCS(=O)(=O)Oc1c(OC)ccc2c1CN1CCc3cc(OC)c(OC)cc3C1C2 (centres undefined)
The Activity of the first is lower: 80.2% for the first, 87.7% for the second.

Going from `COc1ccc2c(c1OC(=O)C(C)(C)CCl)CN1CCc3cc4c(cc3C1C2)OCO4` (centres undefined) to `COc1ccc2c(c1OC(=O)C1CC1)CN1CCc3cc4c(cc3C1C2)OCO4` (centres undefined), the Activity falls from 99.6% to 90.7%.

Compared with `COc1cc2c(cc1OC)C1Cc3ccc(OC)c(OC(=O)c4ccco4)c3CN1CC2` (centres undefined), `COc1cc2c(cc1OC)C1Cc3ccc(OC)c(OC(=O)c4cccc(Br)c4)c3CN1CC2` (centres undefined) is lower in Activity: 80.9% for the first, 80.2% for the second.

Going from `COc1ccc2c(c1OC(=O)C13CC4CC(CC(C4)C1)C3)CN1CCc3cc4c(cc3C1C2)OCO4` (centres undefined) to `COc1cc2c(cc1OC)C1Cc3ccc(OC)c(OC(=O)C45CC6CC(CC(C6)C4)C5)c3CN1CC2` (centres undefined), the Activity rises from 80.2% to 99.3%.

Compared with `C/C=C/C(=O)Oc1c(OC)ccc2c1CN1CCc3cc(OC)c(OC)cc3C1C2` (centres undefined), `C=C(C)C(=O)Oc1c(OC)ccc2c1CN1CCc3cc(OC)c(OC)cc3C1C2` (centres undefined) is higher in Activity: 81.7% for the first, 95.4% for the second.

Compared with `CCCC(CCC)C(=O)Oc1c(OC)ccc2c1CN1CCc3cc(OC)c(OC)cc3C1C2` (centres undefined), `COc1cc2c(cc1OC)C1Cc3ccc(OC)c(OC(=O)C(C)(C)CCl)c3CN1CC2` (centres undefined) is lower in Activity: 97.9% for the first, 91.2% for the second.

Going from `CCOc1ccccc1C(=O)Oc1c(OC)ccc2c1CN1CCc3cc(OC)c(OC)cc3C1C2` (centres undefined) to `COc1cc2c(cc1OC)C1Cc3ccc(OC)c(OC(=O)c4cccc(C)c4)c3CN1CC2` (centres undefined), the Activity falls from 84.6% to 84.3%.

First: COc1cc2c(cc1OC)C1Cc3ccc(OC)c(OC(=O)c4ccc(CCl)cc4)c3CN1CC2 (centres undefined)
Second: COc1cc2c(cc1OC)C1Cc3ccc(OC)c(OC(=O)c4ccc(F)cc4)c3CN1CC2 (centres undefined)
The Activity of the first is lower: 88.3% for the first, 95.1% for the second.

Compared with `COc1cc2c(cc1OC)C1Cc3ccc(OC)c(OS(=O)(=O)c4cc(C)ccc4C)c3CN1CC2` (centres undefined), `COc1cc2c(cc1OC)C1Cc3ccc(OC)c(OS(=O)(=O)c4c(C)cc(C)cc4C)c3CN1CC2` (centres undefined) is lower in Activity: 81.4% for the first, 73.3% for the second.

Compared with `COc1ccc2c(c1OS(=O)(=O)c1c(C(C)C)cc(C(C)C)cc1C(C)C)CN1CCc3cc4c(cc3C1C2)OCO4` (centres undefined), `COc1cc2c(cc1OC)C1Cc3ccc(OC)c(OS(=O)(=O)c4c(C(C)C)cc(C(C)C)cc4C(C)C)c3CN1CC2` (centres undefined) is lower in Activity: 92.8% for the first, 91.1% for the second.

First: COc1ccc2c(c1OC(=O)c1ccc(F)cc1)CN1CCc3cc4c(cc3C1C2)OCO4 (centres undefined)
Second: COc1ccc2c(c1OC(=O)c1ccc(CCl)cc1)CN1CCc3cc4c(cc3C1C2)OCO4 (centres undefined)
The Activity of the first is lower: 85.6% for the first, 97.8% for the second.

Going from `COc1cc2c(cc1OC)C1Cc3ccc(OC)c(OC(=O)C4CC4)c3CN1CC2` (centres undefined) to `COc1cc2c(cc1OC)C1Cc3ccc(OC)c(OC(=O)C4CCCCC4)c3CN1CC2` (centres undefined), the Activity falls from 91.2% to 85.5%.

Compared with `COc1ccc2c(c1OC(=O)c1ccco1)CN1CCc3cc4c(cc3C1C2)OCO4` (centres undefined), `COc1ccc2c(c1OC(=O)c1cccc(Br)c1)CN1CCc3cc4c(cc3C1C2)OCO4` (centres undefined) is higher in Activity: 83.9% for the first, 85% for the second.

First: COc1ccc2c(c1OS(=O)(=O)c1ccccc1[N+](=O)[O-])CN1CCc3cc4c(cc3C1C2)OCO4 (centres undefined)
Second: COc1ccc2c(c1OS(=O)(=O)c1ccc(Cl)c([N+](=O)[O-])c1)CN1CCc3cc4c(cc3C1C2)OCO4 (centres undefined)
The Activity of the first is lower: 88.8% for the first, 93.4% for the second.

Going from `COc1ccc2c(c1OCc1cc(F)ccc1F)CN1CCc3cc4c(cc3C1C2)OCO4` (centres undefined) to `COc1ccc2c(c1OS(=O)(=O)c1ccc(F)cc1)CN1CCc3cc4c(cc3C1C2)OCO4` (centres undefined), the Activity falls from 87.7% to 86.8%.

Compared with `CCOc1ccccc1C(=O)Oc1c(OC)ccc2c1CN1CCc3cc4c(cc3C1C2)OCO4` (centres undefined), `COc1ccc2c(c1OC(=O)c1cccc(C)c1)CN1CCc3cc4c(cc3C1C2)OCO4` (centres undefined) is lower in Activity: 96% for the first, 90.1% for the second.

Going from `COc1ccc2c(c1OC(=O)C1CCCCC1)CN1CCc3cc4c(cc3C1C2)OCO4` (centres undefined) to `COc1ccc2c(c1OS(=O)(=O)c1cccs1)CN1CCc3cc4c(cc3C1C2)OCO4` (centres undefined), the Activity rises from 90.7% to 93.4%.

`COc1cc2c(cc1OC)C1Cc3ccc(OC)c(OS(=O)(=O)c4ccc(F)cc4)c3CN1CC2` (centres undefined) was tested, and the Activity was 93.4%.
